Laboratory results from article PMC11293135 (Journal of Nanobiotechnology, 2024).
Structures can show the parent of a compound that is named as a salt.

Key:
4T1 cells = experiment: In vitro cytotoxicity, CCK-8 assay; format: cell-based, murine; conditions: concentrations up to 50 μM, three days
Summary of the method: (§1)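 4T1 and HC11 cells were grown in RPMI-1640 with 10% FBS at 37 °C and 5% CO2. Cells were exposed to the azido-sugar test compound at 0–50 μM for 3 days. Viability was read by CCK-8.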

HC11 cells = experiment: In vitro cytotoxicity, CCK-8 assay; format: cell-based, mouse; conditions: concentrations up to 50 μM, three days
Summary of the method: as §1

PD-L1 = conditions: DOX treatment; ref [41], [42]; cited from earlier work
4T1 tumor-bearing mice [1] = experiment: Treatment-related toxicity; format: in vivo, BALB/c mice; conditions: 5 mg/kg
Summary of the method: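 Female BALB/c mice bearing ~150 mm3 s.c. 4T1 tumors were split into 5 groups (n = 5). Click groups were pretreated with azido-sugar 40 mg/kg i.p. daily for 3 days; others received PBS. Treatments at 5 mg/kg i.v. were given every 7 days. Body weight was recorded every 2 days for 14 days. Major organs were fixed in 4% paraformaldehyde, paraffin-embedded, and H&E stained.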

DCs from TDLNs = experiment: DC maturation in TDLNs by flow cytometry; format: in vivo, BALB/c mice; conditions: mean ± SD, n = 5
Summary of the method: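 Female BALB/c mice (5–6 weeks) received 1.0 × 10^6 4T1 cells s.c. in the flank. Once tumors reached ~150 mm3, click groups got azido-sugar 40 mg/kg i.p. daily for 3 days and others got PBS. All groups then received 5 mg/kg i.v. every 7 days (n = 5). TDLNs were digested with collagenase IV (37 °C, 1 h) and strained at 70 μm. Mature DCs were gated CD40+CD80+MHC II+CCR7+. Mean ± SD reported.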

4T1 tumor-bearing mice [2] = experiment: In vivo MR-T1 mapping imaging; design: species or system BALB/c mice; conditions: by 3 h post-injection, 1 mg/kg i.v., n = 3
Summary of the method: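 4T1 flank tumors were raised in female BALB/c mice (1.0 × 10^6 cells s.c.), n = 3 per group. The click group received azido-sugar 40 mg/kg i.p. once daily for 3 days; the other groups received PBS. Mice were then injected i.v. with 150 μL (1 mg/kg) of Gd probe or Gd-DOTA. T1 mapping was done before injection and at 1, 2, 3 and 4 h, and tumor 1/T1 values were quantified.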

CC(=O)OC[C@H]1OC(OC(C)=O)[C@@H](NC(=O)CN=[N+]=[N-])[C@@H](OC(C)=O)[C@@H]1OC(C)=O (stereo partly shown) [Ac4ManNAz, tetraacetyl-N-azidoacetylmannosamine]
Cytotoxicity to 4T1 cells (4T1 cells): no significant harm
Cytotoxicity to HC11 cells (HC11 cells): no significant harm

COc1cccc2c1C(=O)c1c(O)c3c(c(O)c1C2=O)C[C@@](O)(C(=O)CO)C[C@@H]3O[C@H]1C[C@H](N)[C@H](O)[C@H](C)O1 [DOX, Doxorubicin hydrochloride]
PD-L1 expression of 4T1 cells (PD-L1): elevation in PD-L1 expression
Body weight change (4T1 tumor-bearing mice [1]; measured every two days for 14 days, n = 5): severe weight loss
H&E analyses on major organs compared to PBS-treated mice (4T1 tumor-bearing mice [1]; end of antitumor study): substantial damage
MHC-II expression in TDLNs (DCs from TDLNs): 45.04 ± 1.85%

O=C([O-])CN1CCN(CC(=O)[O-])CCN(CC(=O)[O-])CCN(CC(=O)[O-])CC1.[Gd+3] [Gd-DOTA]
Tumor MR signal (4T1 tumor-bearing mice [2]): returned to baseline levels
